Hits are enriched below; roughly 1.5% of the tested compounds scored in any of these assays.
Rev-erbA mod: modulators of human Rev-erb alpha DNA binding | actives 0.79% (n = 370,000) | Rev-erbα–FITC-DNA binding, fluorescence polarization, 90 min | AID 1259318 | activity, % at 10 µM;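 active = activity above about 14%, limit read from the data; passing the limit was not always enough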;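 also: 0% = DMSO wells with 35 nM protein and 100% = DMSO wells with 750 nM protein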
NR2E3 ag-1: activates human NR2E3 receptor | CHO-S Gal4-NCOR/VP16-NR2E3 two-hybrid, luciferase | inhibition of corepressor binding, % at 3.98 µM | Q9Y5X4 | actives 0.35% (n = 360,000);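 active = inhibition above the mean of all tested compounds plus 3 SD, cut at about 70% in these data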;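 also: 0% = DMSO with NR2E3 transfected cells and 100% = cells lacking NR2E3 construct; higher means lower luciferase signal from less NR2E3 corepressor binding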
Target sequence (Q9Y5X4 whole entry, looked up, the tested form may be a part): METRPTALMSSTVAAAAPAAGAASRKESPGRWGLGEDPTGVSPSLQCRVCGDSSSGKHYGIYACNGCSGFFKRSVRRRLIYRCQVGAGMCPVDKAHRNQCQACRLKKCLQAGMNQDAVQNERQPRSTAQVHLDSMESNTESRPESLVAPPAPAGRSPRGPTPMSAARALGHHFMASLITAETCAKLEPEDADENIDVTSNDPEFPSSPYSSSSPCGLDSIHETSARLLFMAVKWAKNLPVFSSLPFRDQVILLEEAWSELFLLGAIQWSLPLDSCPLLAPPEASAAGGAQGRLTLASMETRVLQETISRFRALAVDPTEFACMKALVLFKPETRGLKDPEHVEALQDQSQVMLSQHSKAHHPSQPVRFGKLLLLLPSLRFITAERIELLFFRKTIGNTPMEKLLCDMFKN
PG9 binder: binds the HIV-1 gp120 antibody PG9; TR-FRET gp120-PG9 antibody binding; inhibition, % at 6.7 µM; actives 0.43% (n = 360,000); in the data active = inhibition above about 8.5%
NR2E3 ag-2: NR2E3 (human) agonism. Q9Y5X4. GST-NR2E3/biotin-RetCOR TR-FRET, 1536-well. inhibition of corepressor binding, % at 4.78 µM. actives 0.12% (n = 320,000);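 active = percent inhibition above the cutoff of mean plus 3 SD of all tested compounds, set per screening campaign, cut at about 20% in these data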;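 also: 0% = DMSO wells and 100% = biotin wells as full block of FRET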
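Test system: GST-NR2E3 and biotin-RetCOR proteins | Quantity: 1.35 nM GST-tagged NR2E3 final | Medium: Tris pH 7.5 | Also added: 7 nM biotin-RetCOR | Dosing: Compound at 4.8 µM, single dose | Timing: 5 h at 4 °C | Detection: Time-resolved FRET | Read-out basis: Percent inhibition | Benchmarks: Biotin wells as high control, 0.6% DMSO wells as low control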
NR2E3 ag conf: NR2E3 agonism confirmed in two-hybrid assay. shares compounds with NR2E3 ag-1. actives 51% (n = 2,300). CHO-S mammalian two-hybrid NR2E3-NCOR, luciferase luminescence. inhibition, % at 3.98 µM. AID 624378;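 active = average inhibition above a cutoff equal to the mean inhibition of all tested compounds plus one SD, cut at about 70% in these data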;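 also: 0% = DMSO in NR2E3 cells and 100% = DMSO in cells lacking NR2E3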
GAL4-VP16 luc: GAL4-VP16 reporter inhibition in NR2E3 agonist counterscreen | shares compounds with NR2E3 ag-1 | CHO-S GAL4-VP16 luciferase reporter, luminescence | inhibition, % at 3.98 µM | actives 29% (n = 2,300);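 active = mean inhibition above a cutoff equal to the average over all tested compounds plus one standard deviation, cut at about 70% in these data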;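 also: luciferase from a UAS reporter driven by GAL4-VP16 transactivation; 0% = DMSO with VP16-transfected cells and 100% = DMSO with cells lacking VP16; higher means less reporter light so more repression of VP16 activity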
Active calls of the source: *; / = no result shown.

SMILES	Rev-erbA mod	NR2E3 ag-1	PG9 binder	NR2E3 ag-2	NR2E3 ag conf	GAL4-VP16 luc
COc1ccc(S(=O)(=O)Nc2ccc(Cc3ccncc3)cc2)cc1C	/	61	/	2	47	50
CC(C)(C)NC(=O)C1c2ccccc2OCC(=O)N1Cc1cccnc1 (stereo not given)	3	-24	1	/	/	/
COc1cc2c3nnc(-c4ccc(F)cc4)c-3cn(Cc3ccc(C)cc3)c2cc1OC	17	-4	1	2	/	/
CC1c2cc3c(cc2CCN1C(=O)c1ccc(C(F)(F)F)cc1)OCCCO3 (stereo not given)	6	59	0	-2	21	39
CC(=O)c1ccc(N2CCN(S(=O)(=O)c3ccc(-c4cc(C)no4)s3)CC2)cc1	-1	14	0	2	/	/
O=c1c2ccccc2sc2ccc(C#CC3(O)CCCCC3)cc12	3	99*	-2	8	85*	73*
CCC(NC(=O)c1ccc2nc(Cc3ccc(OC)cc3)oc2c1)c1ccncc1 (stereo not given)	-7	67	0	-3	83*	61
CCOC(=O)c1c(C)[nH]c(C(=O)OCC(=O)Nc2sccc2C(N)=O)c1C	12	54	0	6	44	35
CCOC(=O)c1c(-c2ccsc2)csc1N	-4	2	1	3	/	/
O=C(Nc1cccc(O)c1)c1cc(-c2cccs2)on1	1	-22	-1	1	/	/
CCN(C(=O)CSc1cccc[n+]1[O-])C1CCCCC1	-3	-15	-1	/	/	/
O=C(O)c1cccc(-c2ccc(/C=N/Nc3ccc([N+](=O)[O-])cc3)o2)c1	5	-45	-3	0	/	/
Cc1cc2cccc(C)c2nc1SCC(=O)NCC1CCCO1 (stereo not given)	4	-28	-1	6	/	/
N=C1SCC(=O)N1c1ncc(Cc2ccccc2Cl)s1	-2	100*	-2	/	90*	26
CCc1ccc2c(c1)C1(NN=C(c3cccc4ccccc34)S1)C(=O)N2 (stereo not given)	7	80*	0	0	39	25
CC(=O)N1CCN(S(=O)(=O)c2cccc(C(=O)OCc3ccc(C(C)(C)C)cc3)c2)CC1	-1	73*	0	/	78*	76*
COC(=O)c1cc(-c2cccc3ccccc23)c(=O)n2c1CCC2	-6	/	/	/	/	/
CCN1CCN(c2cc(-c3ccc(F)cc3)c3c(n2)CCCCCC3)CC1	-5	/	/	/	/	/
Cc1c(CCCN)c2ccccc2n1Cc1ccccc1	-1	50	3	2	-4	4
O=C(c1cccc(-c2cncc3nccn23)c1)N1CCOCC1	-4	-9	1	/	/	/
CC1=CCC(C(=O)O)C(C(=O)Nc2ccc(-c3nc4ccc(C)cc4s3)cc2)C1 (stereo not given)	4	50	0	2	55	-37
COC[C@@H]1CCCN1c1ccc2c(c1)O[C@@H](COCc1ccccc1)CN([C@@H](C)c1ccccc1)S2(=O)=O	4	-1	-2	/	/	/
O=c1c(Cl)c(N2CCN(c3ccc(F)cc3)CC2)cnn1C12CC3CC(CC(C3)C1)C2	-4	64	-1	1	71*	22
CCN(c1ccccc1)S(=O)(=O)c1ccc(C(=O)Nc2nnc(CSC)o2)cc1	-5	65	-3	1	93*	32
COC(=O)c1c(NC(=O)c2ccc([N+](=O)[O-])o2)sc2c1CCN(C(C)C)C2	7	-5	-3	7	/	/
SMILES	Rev-erbA mod	NR2E3 ag-1	PG9 binder	NR2E3 ag-2	NR2E3 ag conf	GAL4-VP16 luc
C/C(CC(=O)Nc1cc(C)ccn1)=N\NC(=O)c1ccc(C(C)(C)C)cc1	-4	-13	-1	-2	/	/
Cc1cc(=O)[nH]c(SCC(=O)Nc2ccc3c(c2)CCC3)c1C#N	1	55	1	0	39	41
CC(C)(C)c1ccc(S(=O)(=O)NCC(=O)Nc2ccc(-c3nc4ccccc4s3)cc2)cc1	12	-103	8.9*	1	/	/
COc1ccc(NS(=O)(=O)c2ccc3oc(SCc4ccc(F)cc4)nc3c2)cc1	-5	53	-3	1	85*	69
CC(C)OC(=O)CSc1nnc(CNc2ccc(Cl)cc2)n1Cc1ccccc1	0	73*	1	2	42	63
Cc1nc2sc(C(=O)NCc3nccs3)c(N)c2c(C)c1Cl	24	/	/	/	/	/
CN1C/C(=C/c2ccccc2)N2C(=O)C[C@@H](c3ccccc3)N=C12	5	/	/	/	/	/
COc1ccc(-c2noc(C3CCCN(C(=O)Nc4ccc(C)c(F)c4)C3)n2)cc1 (stereo not given)	-2	/	/	/	/	/
NC(=S)NN=C1c2ccccc2-c2cc(Br)ccc21	10	85*	0	/	-5	-27
CCC[C@H]1[C@@H](OC(=O)NCc2ccc(C)o2)CC[C@@]23CCCN2C(=O)CCC[C@@H]13	5	/	/	/	/	/
CC(=O)c1c(C)oc2c1C(=O)c1ccccc1C2=O	0	-22	-3	-3	/	/
N#Cc1c(N)n(C2OC(CO)C(O)C2O)c2ncnc(N)c12 (stereo not given)	-5	89*	-2	/	96*	89*
COc1ccc(/C=C/S(=O)(=O)NCCc2ccccc2)c(CNC(=O)OC(C)(C)C)c1	-2	/	/	/	/	/
CC(=O)Nc1ccc(S(=O)(=O)N2CCN=C2SCc2ccc([N+](=O)[O-])cc2)cc1	1	50	1	0	79*	49
Cn1c(=O)c2c(nc(NCc3ccco3)n2C/C=C/c2ccccc2)n(C)c1=O	-2	51	2	-1	88*	71
CCOc1ccc(C)cc1-n1nc2ccccc2n1	1	-25	2	1	/	/
COCCNC(=O)c1nn2c(C(F)(F)F)cc(-c3ccccc3)nc2c1Br	-4	2	1	/	/	/
O=C(NC1=N[C@@]2(C=C3CCCCC3n3c(=O)n(-c4ccccc4)c(=O)n32)CN1Cc1ccccc1)c1ccccc1 (stereo not given in full)	2	/	/	/	/	/
COc1ccc(CC(=O)Nc2ccc(-c3cn4cccc(C)c4n3)cc2)cc1OC	-6	-23	-1	-3	/	/
O=c1[nH]c(Nc2ccccc2Cl)cc2ccccc12	-11	-39	-1	1	/	/
COC(=O)C1=C(CN2CCCc3ccccc32)NC(=O)NC1c1ccc(F)cc1 (stereo not given)	5	84*	2	2	67	67
CCOC(=O)N1CCN(C(=O)C[C@H]2C[C@@]3(C(=O)OC)C(=C[C@H](COCc4ccccc4)O[C@@H]3C)N(Cc3ccccc3)C2=O)CC1	8	/	/	/	/	/
O=C1C(=O)N(c2nccs2)C(c2ccccc2)/C1=C(\O)c1ccc2c(c1)OCCO2 (stereo not given)	/	76*	/	11	82*	44
COc1cc(CCc2ccccc2)c(C(=O)O)c(O)c1CC=C(C)C	-8	85*	0	/	99*	78*
